Calls of active or inactive are those of the source.
What was measured:
Mus musculus [1] = assay: Analgesic activity in Swiss CD mouse at 100 mg/kg, ip measured 0.5 hr post treatment by hot-plate method relative to control; format: functional; details: route intraperitoneal
Outline: (§1)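 Male mice, about 20 g, dosed ip in saline. Each mouse was dropped into a glass cylinder on an aluminium plate held at 57 °C. Latency to the first flick of a hind foot was timed at 0.5 and 2 h post-dose, with a 10-s cutoff. At least ten mice per dose. Percent control = mean latency ÷ mean control latency × 100; 200% was the lower bound of activity.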

Mus musculus [2] = assay: Analgesic activity in Swiss CD mouse at 100 mg/kg, ip measured 2 hrs post treatment by hot-plate method relative to control; format: functional; details: route intraperitoneal; outline: as §1
Mus musculus [3] = assay: Analgesic activity in Swiss CD mouse assessed as elevation of response latency at 100 mg/kg, ip measured 0.5 hr post treatment by tail flick method relative to control; format: functional; details: route intraperitoneal
Outline: (§2)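 Male mice, about 20 g, dosed ip in saline (solution or suspension). High-intensity heat was focused on the tail, and latency to a sudden tail flick was timed, with a 10-s cutoff. Tests ran at 0.5 and 2 h post-dose, with at least ten mice per dose. Percent control = mean latency ÷ mean control latency × 100; 200% was the lower bound of activity.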

Mus musculus [4] = assay: Analgesic activity in Swiss CD mouse assessed as elevation of response latency at 100 mg/kg, ip measured 2 hrs post treatment by tail flick method relative to control; format: functional; details: route intraperitoneal; outline: as §2
Mus musculus [5] = assay: Analgesic activity in Swiss CD mouse at 32 mg/kg, ip measured 2 hrs post treatment by hot-plate method relative to control; format: functional; details: route intraperitoneal; outline: as §1
[6] = Toxicity in ip dosed Swiss CD mouse measured 0.5 to 2 hrs post treatment; format: organism-based; details: in vivo
Mus musculus [7] = assay: Analgesic activity in Swiss CD mouse at 32 mg/kg, ip measured 0.5 hr post treatment by hot-plate method relative to control; format: functional; details: route intraperitoneal; outline: as §1
Mus musculus [8] = assay: Analgesic activity in Swiss CD mouse assessed as elevation of response latency at 32 mg/kg, ip measured 2 hrs post treatment by tail flick method relative to control; format: functional; details: route intraperitoneal; outline: as §2
Mus musculus [9] = assay: Analgesic activity in Swiss CD mouse assessed as elevation of response latency at 32 mg/kg, ip measured 0.5 hr post treatment by tail flick method relative to control; format: functional; details: route intraperitoneal; outline: as §2
Rattus norvegicus [10] = assay: Neuroleptic activity in ip dosed Sprague-Dawley CD rat assessed as reversal of amphetamine-induced stereotypy compound administered 1hr prior challenge; format: functional
Outline: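 Rats dosed ip, then given amphetamine sulfate 5 mg/kg 1 h later. The ED50 is the dose that reverses the amphetamine-induced stereotypy.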

Rattus norvegicus [11] = assay: Analgesic activity in Sprague-Dawley CD rat at 32 mg/kg, ip measured 0.5 to 2 hrs post treatment by flinch-jump method relative to control; format: functional, organism-based; design: dose 32 mg/kg
Outline: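 Male rats, 200-300 g, dosed ip (saline solution or suspension). A single rising series of 1-s foot shocks was given just before and at 0.5 and 2 h after dosing. The minimum shock intensity (mA) evoking each behaviour was recorded. No response at the 2.2-mA level counted as activity. At least five rats per dose.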

Rattus norvegicus [12] = assay: Neuroleptic activity in decarboxylase-inhibited Sprague-Dawley CD rat brain assessed as increase in DOPA accumulation at 0.01 mmol/kg relative to control; format: functional; design: scale not given: the % may be the effect or the level left

SMILES	Activity (Mus musculus [1]) [%]	Activity (Mus musculus [2]) [%]	Activity (Mus musculus [3]) [%]	Activity (Mus musculus [4]) [%]	also measured
COc1ccc(Cl)c2c1CCC(CN1CCC(O)(c3ccccc3)CC1)=C2.Cl	249	175	196	158	–
CCC(=O)OC1CCN(CC2=Cc3c(Cl)ccc(OC)c3CC2)CC1.Cl	95	101	237	179	–
C=CCNCC1=Cc2c(Cl)ccc(OC)c2CC1.Cl	158	115	131	108	–
C=CCN1CCN(CC2=Cc3c(Cl)ccc(OC)c3CC2)CC1.Cl	164	127	159	137	–
COc1ccc(F)c2c1CCC(CN1CCCC1)=C2.Cl	–	–	–	–	Activity (Mus musculus [5]): 149%; LD50 [6]: 32 mg/kg; Activity (Mus musculus [7]): 183%; Activity (Mus musculus [8]): 141%; Activity (Mus musculus [9]): 170%
COc1ccc(Cl)c2c1CCC(CN1CCN(C)CC1)=C2	274	218	198	137	–
COc1ccc(Cl)c2c1CCC(CN1CCN(S(N)(=O)=O)CC1)=C2.Cl	123	109	104	88	–
COc1ccc(Cl)c2c1CCC(CN1CCN(c3cccc(C(F)(F)F)c3)CC1)=C2.O	167	149	119	118	–
COc1ccc(Cl)c2c1CCC(CN1CCN(c3ccc(Cl)cc3)CC1)=C2	202	160	184	159	–
COc1ccc(Cl)c2c1CCC(CN1CCC(C(C)=O)(c3ccccc3)CC1)=C2.Cl	143	124	134	122	–
CN1CCN(CC/C=C2/c3ccccc3Sc3ccc(S(=O)(=O)N(C)C)cc32)CC1 [THIOTHIXENE]	–	–	–	–	ED50 (Rattus norvegicus [10]): 0.32 mg/kg
COc1ccc(N2CCN(CC3=Cc4c(Cl)ccc(OC)c4CC3)CC2)cc1	129	120	131	123	–
CCN(CC)C(=O)C1CCCN(CC2=Cc3c(Cl)ccc(OC)c3CC2)C1.Cl.O (stereo not drawn)	107	175	250	214	Activity (Rattus norvegicus [11]): inactive
COc1ccc2c(c1)C=C(CN1CCCC1)CC2	114	98	149	129	–
COc1ccc(Cl)c2c1CCC(CN1CCC(C)CC1)=C2.Cl	–	–	–	–	Activity (Mus musculus [5]): 135%; LD50 [6]: 32 mg/kg; Activity (Mus musculus [7]): 158%; Activity (Mus musculus [8]): 115%; Activity (Mus musculus [9]): 128%
COc1ccc2c(c1)CCC(CN1CCCC1)=C2.Cl	96	103	92	92	–
COc1ccc(Cl)c2c1CCC(CN1CCC3(CC1)C(=O)NCN3c1ccccc1)=C2	–	–	–	–	ED50 (Rattus norvegicus [10]): 1 mg/kg; Activity (Rattus norvegicus [12]): 154%
COc1ccc(Cl)c2c1CCC(CN1CCCC(C(N)=O)C1)=C2.Cl (stereo not drawn)	197	170	91	106	Activity (Rattus norvegicus [11]): inactive
COc1ccc(Cl)c2c1CCC(CN1CCC(C(=O)N3CCCC3)CC1)=C2.Cl.O	213	155	262	172	Activity (Rattus norvegicus [12]): 332%

SMILES	Activity (Mus musculus [1]) [%]	Activity (Mus musculus [2]) [%]	Activity (Mus musculus [3]) [%]	Activity (Mus musculus [4]) [%]	also measured
COc1ccc(Cl)c2c1CCC(CN1CCC(C(=O)N3CCCCC3)CC1)=C2.Cl.O	170	124	235	149	–
COc1ccc(OC)c2c1C=C(CN1CCCC1)CC2.Cl	–	–	–	–	Activity (Mus musculus [5]): 132%; LD50 [6]: 32 mg/kg; Activity (Mus musculus [7]): 177%; Activity (Mus musculus [8]): 99%; Activity (Mus musculus [9]): 111%
Cc1cc(C)c2c(c1)C=C(CN1CCCC1)CC2.Cl	–	–	–	–	Activity (Mus musculus [5]): 120%; LD50 [6]: 32 mg/kg; Activity (Mus musculus [7]): 126%; Activity (Mus musculus [8]): 126%; Activity (Mus musculus [9]): 124%
Br.COc1cccc2c1CCC(CN1CCCC1)=C2	–	–	–	–	Activity (Mus musculus [5]): 103%; LD50 [6]: 32 mg/kg; Activity (Mus musculus [7]): 129%; Activity (Mus musculus [8]): 90%; Activity (Mus musculus [9]): 80%
COc1ccc(Cl)c2c1CCC(CN1CCN(CCO)CC1)=C2	249	236	187	191	–
CCOC(=O)N1CCN(CC2=Cc3c(Cl)ccc(OC)c3CC2)CC1.Cl	274	233	223	199	–
COc1ccc(Cl)c2c1CCC(CNCC1CC1)=C2.Cl	224	171	203	162	–
COc1ccc(C)c2c1CCC(CN1CCCC1)=C2.Cl	–	–	–	–	Activity (Mus musculus [5]): 145%; LD50 [6]: 32 mg/kg; Activity (Mus musculus [7]): 177%; Activity (Mus musculus [8]): 135%; Activity (Mus musculus [9]): 177%
COc1ccc(Cl)c2c1CCC(CN1CCC(O)CC1)=C2.Cl	174	142	239	180	–
COc1cc2c(cc1OC)CCC(CN1CCCC1)=C2.Cl	173	135	101	95	–
COc1ccc(Cl)c2c1CCC(CN1CCCCC1)=C2.Cl	155	127	212	167	–
CNCC1=Cc2c(Cl)ccc(OC)c2CC1.Cl	–	–	–	–	Activity (Mus musculus [5]): 120%; LD50 [6]: 32 mg/kg; Activity (Mus musculus [7]): 139%; Activity (Mus musculus [8]): 127%; Activity (Mus musculus [9]): 163%
COc1ccc(Cl)c2c1CCC(CN1CCC(C(=O)NC3CCCCC3)CC1)=C2	107	95	219	154	–
CNC(=O)C1CCN(CC2=Cc3c(Cl)ccc(OC)c3CC2)CC1.Cl.O	221	167	208	166	–
CCC(=O)O[C@](Cc1ccccc1)(c1ccccc1)[C@H](C)CN(C)C [PROPOXYPHENE]	139	138	169	146	–
COc1ccc(Cl)c2c1CCC(CN1CCC(O)(c3ccc(Cl)cc3)CC1)=C2.O=S(=O)(O)O	177	102	162	123	–
COc1ccc(Cl)c2c1CCC(CN1CCC(c3ccccc3)CC1)=C2.O	233	171	109	106	–
COc1ccc(Cl)c2c1CCC(CN1CCC(C(=O)N3CCOCC3)CC1)=C2.Cl	107	95	162	133	–

From ChEMBL document CHEMBL3243935, “Analgesic and tranquilizing activity of 5,8-disubstituted 2-aminomethyl-3,4-dihydronaphthalenes” (J Med Chem, 1978)
